Two compounds from ChEMBL document CHEMBL1142449 (Bioorg Med Chem, 2008) can be followed below.

The structures appear in SMILES notation.

Common to all, as to format: cell-based
Test [1] concerns the target Neurotensin receptor type 1 (Homo sapiens, UniProt P30989, F136A). Put plainly: (§1) Displacement of [3H]SR48692 from human NTR1 extracellular loop 1 F136A mutant expressed in HEK293 cells. The essentials: (§2)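 Membranes from HEK-293 cells transiently transfected (CaHPO4 method) with wild-type or EL1-mutant hNTR1 cDNA and harvested 48 h post-transfection. Homologous competition binding with 0.8 nM [3H]SR 48692 (81 Ci/mmol), adapted to 96-well format. Curves normalized per receptor, 4–6 experiments in triplicate. Kd and Bmax given with 95% confidence intervals.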

Test [2] relates to Neurotensin receptor type 1 (Homo sapiens), P30989 [F136A]. The test is described as §1. Summed up:
as §2

For test [3], the system named is Neurotensin receptor type 1 (Homo sapiens), P30989 [W129A]. Nature of the test: (§3) Displacement of [3H]SR48692 from human NTR1 extracellular loop 1 W129A mutant expressed in HEK293 cells. The essentials: as §2
Sequence of Neurotensin receptor type 1 (Homo sapiens), P30989 [W129A] (P30989 whole entry W129A): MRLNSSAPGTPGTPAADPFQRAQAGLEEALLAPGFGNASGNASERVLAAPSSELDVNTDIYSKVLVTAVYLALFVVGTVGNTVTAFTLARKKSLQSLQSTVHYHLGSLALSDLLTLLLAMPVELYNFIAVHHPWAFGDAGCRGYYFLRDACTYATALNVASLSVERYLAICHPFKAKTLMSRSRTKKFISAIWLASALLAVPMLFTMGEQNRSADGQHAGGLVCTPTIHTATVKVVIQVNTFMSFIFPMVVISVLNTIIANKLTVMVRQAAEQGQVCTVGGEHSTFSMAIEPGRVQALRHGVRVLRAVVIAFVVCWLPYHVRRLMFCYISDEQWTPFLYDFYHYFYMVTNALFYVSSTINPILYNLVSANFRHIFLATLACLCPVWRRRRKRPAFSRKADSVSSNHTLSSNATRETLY
Test [4] deals with Neurotensin receptor type 1 (Homo sapiens, UniProt P30989, W129A). Described as §3. Summed up: as §2
Sequence of Neurotensin receptor type 1 (Homo sapiens, UniProt P30989, W129A) (P30989 whole entry W129A): as above
The test system of test [5] is Neurotensin receptor type 1 (Homo sapiens), P30989 [P133A]. Put plainly: (§4) Displacement of [3H]SR48692 from human NTR1 extracellular loop 1 P133A mutant expressed in HEK293 cells. The essentials:
as §2

In test [6] the target is Neurotensin receptor type 1 (Homo sapiens, UniProt P30989, P133A). The test is described as §4. Summed up: as §2
Sequence of Neurotensin receptor type 1 (Homo sapiens, UniProt P30989, P133A) (P30989 whole entry P133A): as the sequence (P30989 whole entry W129A) above, with A129W, P133A counted along it
Test [7] deals with Neurotensin receptor type 1 (Homo sapiens), P30989 [W134A]. Put plainly: (§5) Displacement of [3H]SR48692 from human NTR1 extracellular loop 1 W134A mutant expressed in HEK293 cells. Summed up: as §2
Sequence of Neurotensin receptor type 1 (Homo sapiens), P30989 [W134A] (P30989 whole entry W134A): as the sequence (P30989 whole entry W129A) above, with A129W, W134A counted along it
Test [8] has as its target Neurotensin receptor type 1 (Homo sapiens, UniProt P30989, W134A). Described as §5. Summed up: as §2
In test [9] the target is Neurotensin receptor type 1 (Homo sapiens, UniProt P30989, H131A). Nature of the test: (§6) Displacement of [3H]SR48692 from human NTR1 extracellular loop 1 H131A mutant expressed in HEK293 cells. Summed up: as §2
Sequence of Neurotensin receptor type 1 (Homo sapiens, UniProt P30989, H131A) (P30989 whole entry H131A): as the sequence (P30989 whole entry W129A) above, with A129W, H131A counted along it
Test [10] concerns Neurotensin receptor type 1 (Homo sapiens), P30989 [H131A]. Described as §6. The essentials:
as §2

For test [11], the target named is T1, Neurotensin receptor type 1 (Homo sapiens, UniProt P30989). Nature of the test: Displacement of [3H]SR48692 from wild type human NTR1 expressed in HEK293 cells. Summed up: as §2
T1 sequence (P30989 whole entry): as the sequence (P30989 whole entry W129A) above, with A129W counted along it
Test [12] relates to Neurotensin receptor type 1 (Homo sapiens), P30989 [F127A]. Put plainly: (§7) Displacement of [3H]SR48692 from human NTR1 extracellular loop 1 F127A mutant expressed in HEK293 cells. The essentials: as §2
Sequence of Neurotensin receptor type 1 (Homo sapiens), P30989 [F127A] (P30989 whole entry F127A): as the sequence (P30989 whole entry W129A) above, with F127A, A129W counted along it
Test [13] addresses Neurotensin receptor type 1 (Homo sapiens, UniProt P30989, F127A). The description is as §7. The essentials: as §2
The target of test [14] is T1, Neurotensin receptor type 1. Put plainly: Displacement of [3H]NT(8-13) from wild type human NTR1 expressed in HEK293 cells.

Sequence of Neurotensin receptor type 1 (Homo sapiens, UniProt P30989, F127A) (P30989 whole entry F127A): as the sequence (P30989 whole entry W129A) above, with F127A, A129W counted along it
Sequence of Neurotensin receptor type 1 (Homo sapiens, UniProt P30989, F136A) (P30989 whole entry F136A): as the sequence (P30989 whole entry W129A) above, with A129W, F136A counted along it
Sequence of Neurotensin receptor type 1 (Homo sapiens), P30989 [F136A] (P30989 whole entry F136A): as the sequence (P30989 whole entry W129A) above, with A129W, F136A counted along it
Sequence of Neurotensin receptor type 1 (Homo sapiens), P30989 [P133A] (P30989 whole entry P133A): as the sequence (P30989 whole entry W129A) above, with A129W, P133A counted along it
Sequence of Neurotensin receptor type 1 (Homo sapiens), P30989 [H131A] (P30989 whole entry H131A): as the sequence (P30989 whole entry W129A) above, with A129W, H131A counted along it
Sequence of Neurotensin receptor type 1 (Homo sapiens, UniProt P30989, W134A) (P30989 whole entry W134A): as the sequence (P30989 whole entry W129A) above, with A129W, W134A counted along it

Regarding `COc1cccc(OC)c1-c1cc(C(=O)NC2(C(=O)O)C3CC4CC(C3)CC2C4)nn1-c1ccnc2cc(Cl)ccc12` (stereo not given) [REMINERTANT], the Kd in [1] worked out at 33 nM; in test [4] it was 27 nM; in [6], 9.2 nM; in test [8], 23 nM; in test [9] it was 8.4 nM; in [11], 8.9 nM. Moreover, the Kd in [13] stood at 19 nM. For the same compound, the Bmax was 10 pmol/mg in [2]; 9.4 pmol/mg in test [3]; 9.3 pmol/mg in [5]; 10 pmol/mg in test [7]; 16 pmol/mg in test [10]; 15 pmol/mg in [11]. Besides, in test [12], the Bmax stood at 18 pmol/mg.
In turn, `CC[C@H](C)[C@H](NC(=O)[C@H](Cc1ccc(O)cc1)NC(=O)[C@@H]1CCCN1C(=O)[C@H](CCCNC(=N)N)NC(=O)[C@@H](N)CCCNC(=N)N)C(=O)NC1(C(=O)O)C2CC3CC(C2)CC1C3` (stereo not given in full) registered a Ki in test [14] of 2.4 nM.
